ChEMBL document CHEMBL3758131, “Towards new 5-HT7 antagonists among arylsulfonamide derivatives of (aryloxy)ethyl-alkyl amines: Multiobjective based design, synthesis, and antidepressant and anxiolytic properties” (Eur J Med Chem, 2016)
The source made the active and inactive calls. The rule behind the calls is not given here.

Experiments:
Mus musculus [1] = experiment: Toxicity in ip dosed C57BL/6J mouse assessed as effect on spontaneous locomotory activity at MED measured over 6 mins; type: organism-based; details: in vivo, 0.1 h
Method in brief: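 Mice habituated 30 min in individual cages, then ambulation counted over a period matching each behavioural test: 6 min for the tail suspension test and 1 min 15 s for the four-plate test. Compounds given ip at the active doses.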

Mus musculus [2] = experiment: Toxicity in ip dosed C57BL/6J mouse assessed as effect on spontaneous locomotory activity at MED measured over 1 min 15 secs; type: organism-based; details: in vivo
Mus musculus [3] = experiment: Antidepressant activity in C57BL/6J mouse assessed as average force at 10 mg/kg, ip measured over 6 mins by tail suspension test (reference value: 0.281 +/- 0.018 to 0.359 +/- 0.027 N); type: functional
Mus musculus [4] = experiment: Antidepressant activity in C57BL/6J mouse assessed as average force at 20 mg/kg, ip measured over 6 mins by tail suspension test (reference value: 0.281 +/- 0.018 to 0.359 +/- 0.027 N); type: functional
Mus musculus [5] = experiment: Antidepressant activity in C57BL/6J mouse assessed as average force at 40 mg/kg, ip measured over 6 mins by tail suspension test (reference value: 0.281 +/- 0.018 to 0.359 +/- 0.027 N); type: functional
Mus musculus [6] = experiment: Antidepressant activity in C57BL/6J mouse assessed as number of events at 10 mg/kg, ip measured over 6 mins by tail suspension test (reference value: 1325.1 +/- 77.8 to 1773.4 +/- 109.9); type: functional
Mus musculus [7] = experiment: Antidepressant activity in C57BL/6J mouse assessed as number of events at 20 mg/kg, ip measured over 6 mins by tail suspension test (reference value: 1325.1 +/- 77.8 to 1773.4 +/- 109.9); type: functional
Mus musculus [8] = experiment: Antidepressant activity in C57BL/6J mouse assessed as number of events at 40 mg/kg, ip measured over 6 mins by tail suspension test (reference value: 1325.1 +/- 77.8 to 1773.4 +/- 109.9); type: functional
Mus musculus [9] = experiment: Antidepressant activity in C57BL/6J mouse assessed as immobility time at 10 mg/kg, ip measured over 6 mins by tail suspension test (reference value: 160.7 +/- 12 to 170.6 +/- 9 sec); type: functional
Mus musculus [10] = experiment: Antidepressant activity in C57BL/6J mouse assessed as immobility time at 20 mg/kg, ip measured over 6 mins by tail suspension test (reference value: 160.7 +/- 12 to 170.6 +/- 9 sec); type: functional
Mus musculus [11] = experiment: Antidepressant activity in C57BL/6J mouse assessed as immobility time at 40 mg/kg, ip measured over 6 mins by tail suspension test (reference value: 160.7 +/- 12 to 170.6 +/- 9 sec); type: functional
Mus musculus [12] = experiment: Antidepressant activity in ip dosed albino Swiss mouse assessed as decrease in immobility time by forced swim test; type: functional, organism-based
Mus musculus [13] = experiment: Toxicity in ip dosed albino Swiss mouse assessed as effect on spontaneous locomotory activity at MED measured over 2 to 6 mins; type: organism-based; details: in vivo
Method in brief: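 Male Albino Swiss mice (22–28 g) received drug i.p. 60 min before testing, in 1% aqueous Tween 80 or distilled water. Each mouse was habituated alone in a plastic cage for 30 min, then ambulation was counted from 2 to 6 min. Groups of 6–10 animals, each used once.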

Mus musculus [14] = experiment: Antidepressant activity in ip dosed C57BL/6J mouse assessed as reduction in immobility time of mouse by tail suspension test; type: functional; details: read-out: MED
Rattus norvegicus = experiment: Antidepressant activity in ip dosed Wistar rat assessed as reduction in immobility time of rat by forced swim test; type: functional
Method in brief: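 Male Wistar rats (220-250 g), ip injection 30 min before test. Day 1: 15-min pre-swim in a cylinder with 15 cm of water at 25 °C, then drying under a lamp. Next day: total immobility recorded over the whole 5-min test, with fresh water for each rat.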

[15] = target: 5-hydroxytryptamine receptor 2A (Homo sapiens, UniProt P28223); experiment: Displacement of [3H]-Ketanserin from human 5-HT2A receptor expressed in HEK293 cells after 1 hr; type: cell-based
Sequence of 5-hydroxytryptamine receptor 2A (P28223 whole entry): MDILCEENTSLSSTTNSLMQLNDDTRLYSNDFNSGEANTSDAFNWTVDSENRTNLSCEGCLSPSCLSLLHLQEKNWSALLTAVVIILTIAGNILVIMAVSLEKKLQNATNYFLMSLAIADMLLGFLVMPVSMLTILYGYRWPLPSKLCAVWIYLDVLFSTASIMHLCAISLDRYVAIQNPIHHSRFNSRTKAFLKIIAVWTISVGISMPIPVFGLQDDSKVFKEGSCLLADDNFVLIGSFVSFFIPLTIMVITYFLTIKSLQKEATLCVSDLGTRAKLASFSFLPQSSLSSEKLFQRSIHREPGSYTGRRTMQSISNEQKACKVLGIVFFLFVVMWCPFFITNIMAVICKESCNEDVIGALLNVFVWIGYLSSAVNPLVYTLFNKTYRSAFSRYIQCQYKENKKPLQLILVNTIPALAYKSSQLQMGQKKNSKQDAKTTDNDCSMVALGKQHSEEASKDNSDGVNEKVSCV

[16] = target: T1, 5-hydroxytryptamine receptor 7 (Homo sapiens, UniProt P34969); experiment: Antagonist activity at human 5-HT7B receptor expressed in CHO cells assessed as inhibition of 5-CT induced cAMP production at 10^-7 M after 30 mins by TR-FRET assay; type: functional, cell-based
T1 sequence (P34969 whole entry): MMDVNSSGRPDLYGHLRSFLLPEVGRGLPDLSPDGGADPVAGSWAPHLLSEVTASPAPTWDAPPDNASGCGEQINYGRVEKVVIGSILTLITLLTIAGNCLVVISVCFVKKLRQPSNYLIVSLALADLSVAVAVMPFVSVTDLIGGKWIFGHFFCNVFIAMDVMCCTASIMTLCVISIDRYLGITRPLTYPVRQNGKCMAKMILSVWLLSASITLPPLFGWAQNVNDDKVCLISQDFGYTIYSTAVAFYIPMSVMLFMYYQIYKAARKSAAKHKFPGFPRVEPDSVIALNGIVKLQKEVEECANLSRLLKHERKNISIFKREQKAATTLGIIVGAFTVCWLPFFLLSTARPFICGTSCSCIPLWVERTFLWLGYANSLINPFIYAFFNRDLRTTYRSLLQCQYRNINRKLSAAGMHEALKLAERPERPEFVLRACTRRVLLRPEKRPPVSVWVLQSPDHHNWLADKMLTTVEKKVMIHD

[17] = target: T1, 5-hydroxytryptamine receptor 7; experiment: Antagonist activity at human 5-HT7B receptor expressed in […] cells assessed as inhibition of 5-CT induced cAMP production at 10^-6 M after 30 mins by TR-FRET assay; type: functional, cell-based
Homo sapiens = species on record: Homo sapiens; experiment: Selectivity index ratio of Ki for human 5-HT1A receptor to Ki for human 5-HT7B
[18] = target: T1, 5-hydroxytryptamine receptor 7; experiment: Displacement of [3H]-5-CT from human 5-HT7B receptor expressed in HEK293 cells after 1 hr; type: cell-based
Method in brief: (§1)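 Competition binding on membranes from HEK293 cells stably expressing human 5-HT7b or 5-HT1A. Incubation 1 h, at 37 °C for 5-HT7b and at room temperature for 5-HT1A. Non-specific binding defined with 10 µM 5-HT.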

[19] = target: T2, 5-hydroxytryptamine receptor 1A (Homo sapiens, UniProt P08908); experiment: Displacement of [3H]-8-OH-DPAT from human 5-HT1A receptor expressed in HEK293 cells after 1 hr; type: cell-based; method in brief: as §1
T2 sequence (P08908 whole entry): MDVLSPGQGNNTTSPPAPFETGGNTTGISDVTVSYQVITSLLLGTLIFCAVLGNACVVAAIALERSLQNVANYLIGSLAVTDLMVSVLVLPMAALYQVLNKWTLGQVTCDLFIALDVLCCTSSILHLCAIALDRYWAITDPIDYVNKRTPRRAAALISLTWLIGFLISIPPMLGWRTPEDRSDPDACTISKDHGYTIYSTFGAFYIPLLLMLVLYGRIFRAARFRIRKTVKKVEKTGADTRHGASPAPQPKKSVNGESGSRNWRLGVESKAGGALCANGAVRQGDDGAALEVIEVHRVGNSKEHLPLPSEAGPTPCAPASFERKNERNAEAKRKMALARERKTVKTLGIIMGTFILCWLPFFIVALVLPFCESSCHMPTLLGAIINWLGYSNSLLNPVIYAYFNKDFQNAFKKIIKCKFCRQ

Mus musculus [20] = experiment: Antidepressant activity in C57BL/6J mouse assessed as number of events at […] mg/kg, ip measured over 6 mins by tail suspension test (reference value: 1325.1 +/- 77.8 to 1773.4 +/- 109.9); type: functional
Mus musculus [21] = experiment: Antidepressant activity in C57BL/6J mouse assessed as number of events at […], ip measured over 6 mins by tail suspension test (reference value: 1325.1 +/- 77.8 to 1773.4 +/- 109.9); type: functional
Mus musculus [22] = experiment: Antidepressant activity in C57BL/6J mouse assessed as number of events at 5 mg/kg, ip measured over 6 mins by tail suspension test (reference value: 1325.1 +/- 77.8 to 1773.4 +/- 109.9); type: functional
Mus musculus [23] = experiment: Antidepressant activity in C57BL/6J mouse assessed as immobility time at […] mg/kg, ip measured over 6 mins by tail suspension test (reference value: 160.7 +/- 12 to 170.6 +/- 9 sec); type: functional
Mus musculus [24] = experiment: Antidepressant activity in C57BL/6J mouse assessed as immobility time at […], ip measured over 6 mins by tail suspension test (reference value: 160.7 +/- 12 to 170.6 +/- 9 sec); type: functional
Mus musculus [25] = experiment: Antidepressant activity in C57BL/6J mouse assessed as immobility time at 5 mg/kg, ip measured over 6 mins by tail suspension test (reference value: 160.7 +/- 12 to 170.6 +/- 9 sec); type: functional
Mus musculus [26] = experiment: Antidepressant activity in albino Swiss mouse assessed as decrease in immobility time at 10 mg/kg, ip by forced swim test; type: functional
Mus musculus [27] = experiment: Anxiolytic activity in ip dosed albino Swiss mouse assessed as increase in number of shocks accepted measured over 1 min, 15 secs by four plates test; type: functional; details: read-out: MED
Method in brief: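 Male Albino Swiss mice, ip injection 60 min before test. Four-plate cage; after 15 s of habituation, each plate-to-plate crossing during a 1-min session is punished with a 0.8 mA, 0.5 s foot shock, followed by a 3-s shock-free interval. Number of shocks accepted is counted.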

Mus musculus [28] = experiment: Antidepressant activity in C57BL/6J mouse assessed as average force at […] mg/kg, ip measured over 6 mins by tail suspension test (reference value: 0.281 +/- 0.018 to 0.359 +/- 0.027 N); type: functional
Mus musculus [29] = experiment: Antidepressant activity in C57BL/6J mouse assessed as average force at […], ip measured over 6 mins by tail suspension test (reference value: 0.281 +/- 0.018 to 0.359 +/- 0.027 N); type: functional
Mus musculus [30] = experiment: Antidepressant activity in C57BL/6J mouse assessed as average force at 5 mg/kg, ip measured over 6 mins by tail suspension test (reference value: 0.281 +/- 0.018 to 0.359 +/- 0.027 N); type: functional

In the case of CN1C(=O)CN=C(c2ccccc2)c2cc(Cl)ccc21 [DIAZEPAM], the Activity (Mus musculus [1]) is reported as “Non-toxic” and the Activity (Mus musculus [2]) is reported as “Non-toxic”.
CN(C)CCCC1(c2ccc(F)cc2)OCc2cc(C#N)ccc21 (centres undefined) [CITALOPRAM] showed an Activity (Mus musculus [3]) of 0.318 N, an Activity (Mus musculus [4]) of 0.381 N and an Activity (Mus musculus [5]) of 0.398 N. The Activity (Mus musculus [6]) was 1820.1, the Activity (Mus musculus [7]) was 1961.3 and the Activity (Mus musculus [8]) was 2053.1. For the same molecule, the Time (Mus musculus [9]) was 148.7 s, the Time (Mus musculus [10]) was 103 s and the Time (Mus musculus [11]) was 95.5 s. The inhibition (Mus musculus [12]) was “Dose-dependent effect”, the Activity (Mus musculus [13]) was “Non-toxic” and the minimal effective dose (Mus musculus [14]) was 20 mg/kg. The MED (Rattus norvegicus) was “inactive”, the Activity (Mus musculus [1]) was “Non-toxic” and the Activity (Mus musculus [2]) was “Non-toxic”.
CC(C)c1ccccc1OCCN1CCC(NS(=O)(=O)c2cccc(F)c2)CC1 showed a Ki [15] of 178 nM, an inhibition [16] of 70% and an inhibition [17] of 99%.
Molecule CC(C)(C)c1ccccc1OCCN1CCC(NS(=O)(=O)c2ccc(F)cc2)CC1 has a Ratio Ki (Homo sapiens) of 85, a Ki [18] of 54 nM and a Ki [19] of 4570 nM.
CC(C)c1cccc(OCCN2C3CCC2CC(NS(=O)(=O)c2cnn(C)c2)C3)c1 (centres undefined) gave a Ratio Ki (Homo sapiens) of 6, a Ki [18] of 70 nM and a Ki [19] of 431 nM.
CC(C)c1ccccc1OCCN1CC2CC1CN2S(=O)(=O)c1cccc(Cl)c1 (centres undefined) gave a Ratio Ki (Homo sapiens) of 2, a Ki [18] of 168 nM and a Ki [19] of 393 nM.
With CC1CCN(CC[C@H]2CCCN2S(=O)(=O)c2cccc(O)c2)CC1 the Activity (Mus musculus [3]) was 0.311 N, the Activity (Mus musculus [20]) was 1764.8 and the Activity (Mus musculus [21]) was 1467.1. The Activity (Mus musculus [22]) was 1604.7, the Activity (Mus musculus [6]) was 1600.1 and the Time (Mus musculus [23]) was 139.5 s. It also gave a Time (Mus musculus [24]) of 151 s, a Time (Mus musculus [25]) of 170.6 s and a Time (Mus musculus [9]) of 186.1 s. For the same molecule, the inhibition in vivo at 10 mg/kg (Mus musculus [26]) was 31%, the Activity (Mus musculus [13]) was “Non-toxic” and the minimal effective dose (Mus musculus [14]) was 2.5 mg/kg. The minimal effective dose (Rattus norvegicus; read-out: MED) was 1.25 mg/kg, the minimal effective dose (Mus musculus [27]) was 1 mg/kg and the Activity (Mus musculus [1]) was “Non-toxic”. The Activity (Mus musculus [2]) was “Non-toxic”, the Activity (Mus musculus [28]) was 0.396 N and the Activity (Mus musculus [29]) was 0.449 N. It also gave an Activity (Mus musculus [30]) of 0.363 N.
Molecule O=S(=O)(c1ccc(F)cc1)N1CC2CC1CN2CCOc1ccccc1-c1ccccc1 (centres undefined) has a Ratio Ki (Homo sapiens) of 4, a Ki [18] of 292 nM and a Ki [19] of 1070 nM.
CC(C)c1ccccc1OCCN1CCC(NC(=O)Nc2cccc(Cl)c2)CC1 gave a Ratio Ki (Homo sapiens) of 2, a Ki [18] of 264 nM and a Ki [19] of 591 nM.
